The record followed here is ChEMBL document CHEMBL1649256, “Comparison of assessment of oxygen consumption, Etest, and CLSI M38-A2 broth microdilution methods for evaluation of the susceptibility of Aspergillus fumigatus to posaconazole” (2009).

A word on the MIC: it is the smallest concentration in the dilution series that meets the test's criterion for growth inhibition.

SMILES strings stand for the structures. Values after ≈ are worked out from the molar mass of the structure shown.

Type in all cases: functional
In assay [1] the test system is Aspergillus fumigatus. The assay can be described thus: Antimicrobial activity against Aspergillus fumigatus isolate 37 by oxygen consumption method. The essentials:
(§1)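 Conidial suspension in RPMI 1640 broth, tested at two posaconazole levels (0.25 and 2 μg/ml). Agitated for 12 h at 37°C in a biological oxygen monitor. MIC derived from continuous monitoring and quantification of the available oxygen.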

The subject of assay [2] is Aspergillus fumigatus. The assay is described as follows: Antimicrobial activity against Aspergillus fumigatus isolate 50 after 24 hrs by Etest. The conditions noted are these: isolate 50, 24 h.
Assay [3] has as its system Aspergillus fumigatus. The assay is described as follows: Antimicrobial activity against Aspergillus fumigatus isolate 11 after 48 hrs by Etest. The conditions noted are these: isolate 11, 48 h. The essentials:
(§2)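 Posaconazole Etest strips placed on RPMI 1640 agar with 2% glucose, pH 7.0, and run per the strip maker's instructions. Incubation at 35°C, with the MIC read at 24 h and at 48 h.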

Assay [4] has as its system Aspergillus fumigatus. The assay is described as follows: Antimicrobial activity against Aspergillus fumigatus isolate 42 after 24 hrs by Etest. Conditions: isolate 42, 24 h. The essentials: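 Posaconazole Etest strips on RPMI 1640 agar with 2% glucose, pH 7.0, run per the strip maker's instructions. Incubated at 35°C. MIC read at 24 h and at 48 h, matching the time in each line.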

Assay [5] has as its system Aspergillus fumigatus. The assay can be described thus: Antimicrobial activity against Aspergillus fumigatus isolate 34 by oxygen consumption method. The essentials: as §1
Assay [6] deals with Aspergillus fumigatus. The assay can be described thus: Antimicrobial activity against Aspergillus fumigatus isolate 34 by CLSI M38-A2 broth microdilution method. The essentials:
(§3)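 CLSI M38-A2 broth microdilution with posaconazole. MIC taken as the lowest concentration with no visible growth at 48 h. C. parapsilosis ATCC 22019 and C. krusei ATCC 6258 were included as QC strains in every run.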
On the technique in general: Dilution methods test growth across graded concentrations, often in twofold steps.

The test system of assay [7] is Aspergillus fumigatus. The assay can be described thus: Antimicrobial activity against Aspergillus fumigatus isolate 39 by CLSI M38-A2 broth microdilution method. The essentials: as §3
Assay [8] relates to Aspergillus fumigatus. The assay is described as follows: Antimicrobial activity against Aspergillus fumigatus isolate 19 by oxygen consumption method. The essentials:
(§4)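 Conidial suspension in RPMI 1640 broth with posaconazole at 0.25 and 2 μg/ml. Tubes agitated 12 h at 37°C in a biological oxygen monitor. Available oxygen was monitored continuously, and the MIC was assigned from the oxygen quantification.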

Assay [9] has as its system Aspergillus fumigatus. The assay is described as follows: Antimicrobial activity against Aspergillus fumigatus isolate 44 after 48 hrs by Etest. The conditions noted are these: isolate 44, 48 h.
For assay [10], the system named is Aspergillus fumigatus. The assay can be described thus: Antimicrobial activity against Aspergillus fumigatus isolate 42 by oxygen consumption method. The essentials: as §1
Assay [11] has as its system Aspergillus fumigatus. The assay can be described thus: Antimicrobial activity against Aspergillus fumigatus isolate 19 by CLSI M38-A2 broth microdilution method. The essentials:
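Posaconazole broth microdilution follows CLSI M38-A2. The MIC is the lowest concentration with no visible growth at 48 h. Candida parapsilosis ATCC 22019 and Candida krusei ATCC 6258 were included as QC strains in every run.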

The test system of assay [12] is Aspergillus fumigatus. The assay is described as follows: Antimicrobial activity against Aspergillus fumigatus isolate 44 after 24 hrs by Etest. The conditions noted are these: isolate 44, 24 h.
Assay [13] has as its system Aspergillus fumigatus. The assay can be described thus: Antimicrobial activity against Aspergillus fumigatus isolate 26 after 24 hrs by Etest. The conditions noted are these: isolate 26, 24 h. The essentials: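 Etest strips on RPMI 1640 agar with 2% glucose, pH 7.0, run per manufacturer's instructions. Incubated at 35°C; MIC read at 24 h.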
The subject of assay [14] is Aspergillus fumigatus. The assay can be described thus: Antimicrobial activity against Aspergillus fumigatus isolate 47 by oxygen consumption method.
For assay [15], the system named is Aspergillus fumigatus. The assay can be described thus: Antimicrobial activity against Aspergillus fumigatus isolate 18 after 24 hrs by Etest. The conditions noted are these: isolate 18, 24 h. The essentials: as §2
In assay [16] the test system is Aspergillus fumigatus. The assay is described as follows: Antimicrobial activity against Aspergillus fumigatus isolate 18 after 48 hrs by Etest. The conditions noted are these: isolate 18, 48 h. The essentials:
as §2

Assay [17] deals with Aspergillus fumigatus. The assay is described as follows: Antimicrobial activity against Aspergillus fumigatus isolate 10 by oxygen consumption method. The essentials: as §4
Assay [18] deals with Aspergillus fumigatus. The assay can be described thus: Antimicrobial activity against Aspergillus fumigatus isolate 41 by oxygen consumption method. The essentials: as §1
Assay [19] concerns Aspergillus fumigatus. The assay is described as follows: Antimicrobial activity against Aspergillus fumigatus isolate 45 by oxygen consumption method.
The subject of assay [20] is Aspergillus fumigatus. The assay is described as follows: Antimicrobial activity against Aspergillus fumigatus isolate 42 by CLSI M38-A2 broth microdilution method. The essentials: as §3

For the molecule `CC[C@@H]([C@H](C)O)n1ncn(-c2ccc(N3CCN(c4ccc(OC[C@@H]5CO[C@@](Cn6cncn6)(c6ccc(F)cc6F)C5)cc4)CC3)cc2)c1=O` [POSACONAZOLE], the MIC in the assay with Aspergillus fumigatus [1] was not above 0.25 µg/mL; with Aspergillus fumigatus [2] it was 0.25 µg/mL (≈ 0.357 µM); in the assay on Aspergillus fumigatus [3] it was 0.25 µg/mL (≈ 0.357 µM); with Aspergillus fumigatus [4], 0.06 µg/mL (≈ 0.0856 µM); against Aspergillus fumigatus [5], not above 0.25 µg/mL; in the assay on Aspergillus fumigatus [6] it was 0.125 µg/mL (≈ 0.178 µM). For the same molecule, the MIC is 0.06 µg/mL (≈ 0.0856 µM) in the assay on Aspergillus fumigatus [7]; not below 0.5 µg/mL in the assay on Aspergillus fumigatus [8]; 0.06 µg/mL (≈ 0.0856 µM) against Aspergillus fumigatus [9]; not above 0.25 µg/mL with Aspergillus fumigatus [10]; 0.5 µg/mL (≈ 0.713 µM) against Aspergillus fumigatus [11]; not above 0.03 µg/mL against Aspergillus fumigatus [12]. For the same molecule, the MIC in the assay with Aspergillus fumigatus [13] is 0.25 µg/mL (≈ 0.357 µM); with Aspergillus fumigatus [14] it was not above 0.25 µg/mL; in the assay on Aspergillus fumigatus [15], 0.125 µg/mL (≈ 0.178 µM); in the assay with Aspergillus fumigatus [16] it was 0.25 µg/mL (≈ 0.357 µM); against Aspergillus fumigatus [17], not above 0.25 µg/mL; with Aspergillus fumigatus [18], not above 0.25 µg/mL. In addition, the figures for the minimum inhibitory concentration (MIC) with Aspergillus fumigatus [19] and against Aspergillus fumigatus [20] were not below 0.5 µg/mL and 0.06 µg/mL (≈ 0.0856 µM), respectively.
